In ChEMBL document CHEMBL4138204, “Polyoxygenated Steroids from the Sponge Clathria gombawuiensis” (J Nat Prod, 2017):
Active and inactive are the calls of the source. The calls are words filed in the database; no cut-off is given here.

Assays:
[1] = system: Trichophyton mentagrophytes; assay: Antifungal activity against Trichophyton mentagrophytes IFO 40996 measured after 48 to 72 hrs; assay type: functional
A549 = assay: Cytotoxicity against human A549 cells after 72 hrs by MTT assay; assay type: functional, cell-based; details: A549, 72 h
Proteus hauseri = assay: Antibacterial activity against Proteus hauseri NBRC 3851 measured after 24 hrs; assay type: functional; details: NBRC 3851, 24 h
C2C12 [2] = assay: Activation of AMPKalpha in mouse C2C12 cells assessed as increase in phosphorylation of ACC at Ser79 at 20 uM after 30 mins by Western blot analysis; assay type: cell-based
Method in brief: (§1)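 Differentiated mouse C2C12 skeletal myoblasts were given compounds at 20 μM, or Aicar (0.2 mM, AMPK activator), for 30 min. pAMPK (Thr172) and pACC (Ser79) were quantified by Western blot. Mean ± SD of 2–4 independent experiments, compared with vehicle by ANOVA.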

[3] = Inhibition of isocitrate lyase (unknown origin)
K562 = assay: Cytotoxicity against human K562 cells after 72 hrs by MTT assay; assay type: functional, cell-based; details: K562, 72 h
Bacillus spizizenii = assay: Antibacterial activity against Bacillus subtilis ATCC 6633 measured after 24 hrs; assay type: functional; details: ATCC 6633, 24 h
C2C12 [4] = assay: Activation of AMPKalpha phosphorylation at Thr172 in mouse C2C12 cells at 20 uM after 30 mins by Western blot analysis; assay type: cell-based; method in brief: as §1
Staphylococcus aureus = assay: Antibacterial activity against Staphylococcus aureus ATCC 6538P measured after 24 hrs; assay type: functional
Mus musculus [5] = species: Mus musculus; assay: Activation of AMPKalpha in differentiated mouse 3T3L1 cells assessed as increase in 2-NBDG uptake pretreated for 30 mins followed by 2-NBDG addition measured after 1 hr by fluorescence assay
Method in brief: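 2-NBDG uptake in differentiated 3T3-L1 adipocytes. Cells got compounds at several concentrations, or 100 nM insulin as a positive control. After 1 h incubation, fluorescence was read at ex/em 450/535 nm. Mean ± SD (n = 3), compared with vehicle by ANOVA.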

[6] = Inhibition of recombinant sortase A (unknown origin) using Dabcyl-QALPETGEE-Edans as substrate measured after 1 hr by fluorescence assay; set-up: species or system Bacteria
Kocuria rhizophila = assay: Antibacterial activity against Kocuria rhizophila NBRC 12708 measured after 24 hrs; assay type: functional; details: NBRC 12708, 24 h
[7] = biological target: Sodium/potassium-transporting ATPase; assay: Inhibition of potassium-activated sodium/potassium ATPase in human placenta using 3-Omethylfluorescein phosphate as substrate measured for 90 secs by fluorescence assay
Trichophyton rubrum = assay: Antifungal activity against Trichophyton rubrum IFO 9185 measured after 48 to 72 hrs; assay type: functional
Mus musculus [8] = species: Mus musculus; assay: Activation of AMPKalpha in differentiated mouse 3T3L1 cells assessed as increase in 2-NBDG uptake at 20 uM by fluorescence microscopic analysis
Method in brief: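 Differentiated 3T3-L1 adipocytes were treated with 20 μM compound or 100 nM insulin as a positive control, then exposed to 2-NBDG as the fluorescent glucose analogue. Uptake was imaged by fluorescence microscopy as green signal inside the cells.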

Candida albicans = assay: Antifungal activity against Candida albicans ATCC 10231 measured after 48 to 72 hrs; assay type: functional
Aspergillus fumigatus = assay: Antifungal activity against Aspergillus fumigatus HIC 6094 measured after 48 to 72 hrs; assay type: functional
Escherichia coli = assay: Antibacterial activity against Escherichia coli ATCC 35270 measured after 24 hrs; assay type: functional; details: ATCC 35270, 24 h
Salmonella typhimurium = assay: Antibacterial activity against Salmonella enterica ATCC 14028 measured after 24 hrs; assay type: functional, Salmonella enterica subsp. enterica serovar Typhimurium; details: ATCC 14028, 24 h
C2C12 [9] = assay: Activation of AMPKalpha phosphorylation at Thr172 in mouse C2C12 cells at 5 to 20 uM after 30 mins in presence of AMPK inhibitor dorsomorphin by Western blot analysis; assay type: cell-based
Method in brief: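 C2C12 myoblasts were exposed to compound at 5, 10 and 20 μM for 30 min, with compound C pretreatment used to test AMPK dependence. pAMPK (Thr172) was measured by Western blot. Mean ± SD (n = 3), compared with control.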

| SMILES | MIC [1] [µM] | IC50 (A549) [µM] | MIC (Proteus hauseri) [µM] | Activity (C2C12 [2]) | IC50 [3] [µM] | IC50 (K562) [µM] | MIC (Bacillus spizizenii) [µM] | Activity (C2C12 [4]) | MIC (Staphylococcus aureus) [µM] | Activity (Mus musculus [5]) | IC50 [6] [µM] | MIC (Kocuria rhizophila) [µM] | IC50 [7] [µM] | MIC (Trichophyton rubrum) [µM] | Activity (Mus musculus [8]) | MIC (Candida albicans) [µM] | MIC (Aspergillus fumigatus) [µM] | MIC (Escherichia coli) [µM] | MIC (Salmonella typhimurium) [µM] | Activity (C2C12 [9]) |
| --- | --- | --- | --- | --- | --- | --- | --- | --- | --- | --- | --- | --- | --- | --- | --- | --- | --- | --- | --- | --- |
| CC(C)[C@H](C)[C@@H](O)[C@H](O)[C@@H](C)[C@H]1CC(=O)[C@@H]2[C@@H]3[C@@H](O)[C@H](O)[C@H]4[C@H](O)[C@@H](O)CC[C@]4(C)[C@H]3CC[C@]12C | > 128 | > 10 | > 128 | Active | > 128 | > 10 | > 128 | Active | > 128 | Dose-dependent effect | > 128 | > 128 | > 128 | > 128 | Active | > 128 | > 128 | > 128 | > 128 | – |
| CC(C)C[C@H](O)C[C@@H](C)[C@H]1CC(=O)[C@@H]2[C@@H]3[C@@H](O)[C@H](O)[C@H]4[C@H](O)[C@@H](O)CC[C@]4(C)[C@H]3CC[C@]12C | > 128 | > 10 | > 128 | Active | > 128 | > 10 | > 128 | Active | > 128 | – | > 128 | > 128 | > 128 | > 128 | – | > 128 | > 128 | > 128 | > 128 | – |
| CC(C)[C@@H](CC[C@@H](C)[C@H]1CC(=O)[C@@H]2[C@@H]3[C@@H](O)[C@H](O)[C@H]4C[C@@H](O)CC[C@]4(C)[C@H]3CC[C@]12C)[C@@H](C)O | > 128 | > 10 | > 128 | Active | > 128 | > 10 | > 128 | Active | > 128 | Dose-dependent effect | > 128 | > 128 | > 128 | > 128 | Active | > 128 | > 128 | > 128 | > 128 | – |
| CC(C)C[C@@H](O)[C@H](O)[C@@H](C)[C@H]1CC(=O)[C@@H]2[C@@H]3[C@@H](O)[C@H](O)[C@H]4[C@H](O)[C@@H](O)CC[C@]4(C)[C@H]3CC[C@]12C | > 128 | > 10 | > 128 | Active | > 128 | > 10 | > 128 | Active | > 128 | Dose-dependent effect | > 128 | > 128 | > 128 | > 128 | Active | > 128 | > 128 | > 128 | > 128 | – |
| CC(C)[C@H](C)[C@@H](O)[C@H](O)[C@@H](C)[C@H]1CC(=O)[C@@H]2[C@@H]3[C@@H](OS(=O)(=O)O)[C@H](O)[C@H]4[C@H](O)[C@@H](O)CC[C@]4(C)[C@H]3CC[C@]12C | > 128 | > 10 | > 128 | Active | > 128 | > 10 | > 128 | Active | > 128 | – | > 128 | > 128 | > 128 | > 128 | – | > 128 | > 128 | > 128 | > 128 | – |
| CC(C)[C@H](C)[C@@H](O)C[C@@H](C)[C@H]1CC(=O)[C@H]2[C@@H]3[C@@H](O)[C@H](O)[C@H]4[C@H](O)[C@@H](O)CC[C@]4(C)[C@H]3CC[C@]12C | > 128 | > 10 | > 128 | Active | > 128 | > 10 | > 128 | Active | > 128 | Dose-dependent effect | > 128 | > 128 | > 128 | > 128 | Active | > 128 | > 128 | > 128 | > 128 | – |
| CC(C)[C@H](C)[C@@H](O)[C@H](O)[C@@H](C)[C@H]1CC(=O)[C@H]2[C@@H]3[C@@H](O)[C@H](O)[C@H]4[C@H](O)[C@@H](O)CC[C@]4(C)[C@H]3CC[C@]12C | > 128 | > 10 | > 128 | Active | > 128 | > 10 | > 128 | Active | > 128 | Dose-dependent effect | > 128 | > 128 | > 128 | > 128 | Active | > 128 | > 128 | > 128 | > 128 | inactive |
